The record followed here is ChEMBL document CHEMBL4837203, “Innovative C2-symmetric testosterone and androstenedione dimers: Design, synthesis, biological evaluation on prostate cancer cell lines and binding study to recombinant CYP3A4” (Eur J Med Chem, 2021).

Experiment [1] has as its system LNCaP. Description: Antiproliferative activity against androgen-sensitive human LNCaP cells assessed as inhibition of cell growth incubated for 48 hrs by MTT assay. The class given is functional, cell-based. The procedure, abridged:
(§1)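 MTT assay. Cells were seeded at 8 × 10^3/well and left overnight, then grown 48 h in fresh medium with a range of compound concentrations. They were stained with 0.5 mg/mL MTT for 3 h, solubilised in 10% Triton X-100 in acidic isopropanol (0.1 N HCl), and read at 590 nm. Growth inhibition was calculated against control plates fixed on the treatment day. LNCaP and PC3 were kept in RPMI with 10% calf serum. Three replicate wells per condition, three independent repeats.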
(In general: Tetrazolium dyes change colour on reduction, which living cells bring about.)

A further experiment relates to PC-3. Kind of experiment: Antiproliferative activity against androgen-insensitive human PC-3 cells assessed as inhibition of cell growth incubated for 48 hrs by MTT assay. The class given is functional, cell-based. To be noted: PC-3, 48 h. A digest of the protocol:
as §1

For the next experiment, the system named is DU-145. Description: Antiproliferative activity against androgen-insensitive human DU-145 cells assessed as inhibition of cell growth incubated for 48 hrs by MTT assay. The class given is functional, cell-based. The note with it: DU-145, 48 h.
Experiment [2] relates to LNCaP. Description: Antiproliferative activity against androgen-sensitive human LNCaP cells assessed as inhibition of testosterone-induced cell growth at 0.25 uM incubated for 48 hrs by MTT assay. The class given is functional. The arrangement: scale not given: the % may be the effect or the level left. The procedure, abridged: (§2)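 Androgen-stimulated proliferation in LNCaP: cells seeded at 8 × 10^3/well in RPMI with 10% FBS and grown 48 h. Then exposed 48 h to 0.1 nM testosterone alone or combined with test agent at 0.125–1 μM. Vehicle control was 0.1% DMSO. Read-out was MTT (3 h, 37 °C) at OD 590 nm, as fold induction versus vehicle. Triplicate wells ×3 repeats.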

In experiment [3] the test system is LNCaP. Kind of experiment: Antiproliferative activity against androgen-sensitive human LNCaP cells assessed as inhibition of testosterone-induced cell growth at 0.5 uM incubated for 48 hrs by MTT assay relative to non-stimulation. The class given is functional. The arrangement: scale not given: the % may be the effect or the level left. The procedure, abridged: as §2

Experiment [4] deals with LNCaP. Kind of experiment: Antiproliferative activity against androgen-sensitive human LNCaP cells assessed as inhibition of testosterone-induced cell growth at 1 uM incubated for 48 hrs by MTT assay relative to non-stimulation. In kind it is functional. The arrangement: scale not given: the % may be the effect or the level left. The procedure, abridged:
(§3)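 LNCaP cells were seeded at 8 × 10^3/well in medium with 10% FBS and grown 48 h. They were then exposed for 48 h to 0.1 nM testosterone or DHT, alone or with compound at 0.125, 0.25, 0.5 or 1 μM. Vehicle control was 0.1% DMSO. Read-out was MTT for 3 h at 37 °C, then OD 590 nm, given as fold proliferation versus vehicle. Triplicate wells, three independent repeats; SEM, n = 3.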

Experiment [5] concerns LNCaP. Description: Antiproliferative activity against androgen-sensitive human LNCaP cells assessed as inhibition of DHT-induced cell growth at 1 uM incubated for 48 hrs by MTT assay relative to non-stimulation. In kind it is functional. The arrangement: scale not given: the % may be the effect or the level left. The procedure, abridged: (§4)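 LNCaP cells seeded at 8 × 10^3/well in RPMI with 10% FBS and grown 48 h. Then treated with 0.1 nM DHT alone or with test agent at 0.125, 0.25, 0.5 or 1 μM for 48 h. Control was 0.1% DMSO. MTT for 3 h at 37 °C, OD read at 590 nm. Growth expressed as fold of DMSO control. Triplicate wells, three independent repeats.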

Experiment [6] concerns LNCaP. Kind of experiment: Antiproliferative activity against androgen-sensitive human LNCaP cells assessed as inhibition of testosterone-induced cell growth at 0.125 uM incubated for 48 hrs by MTT assay relative to non-stimulation. In kind it is functional. Details: scale not given: the % may be the effect or the level left. A digest of the protocol: as §2
Experiment [7] deals with LNCaP. Description: Antiproliferative activity against androgen-sensitive human LNCaP cells assessed as inhibition of DHT-induced cell growth at 0.125 uM incubated for 48 hrs by MTT assay. In kind it is functional. Details: scale not given: the % may be the effect or the level left. The procedure, abridged:
as §4

Experiment [8] addresses T1, Cytochrome P450 3A4 (Homo sapiens, UniProt P08684). Description: Inhibition of human CYP3A4 assessed as dissociation constant. The class given is ADME. A digest of the protocol: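 Spectral titration of 2 μM codon-optimized full-length human CYP3A4 in 0.1 M phosphate pH 7.4 with 20% glycerol and 1 mM DTT, at ambient temperature. Ligand was added from DMSO in small aliquots, keeping final solvent below 2%. Absorbance difference spectra were recorded, and Kd was taken from hyperbolic or quadratic fits to the titration plots.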

The target of experiment [9] is T1, Cytochrome P450 3A4. Description: Inhibition of recombinant human CYP3A4 using BFC as substrate. In kind it is ADME. A digest of the protocol:
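Codon-optimized full-length recombinant human CYP3A4 in a soluble reconstituted system. Activity measured was debenzylation of 7-benzyloxy-4-(trifluoromethyl)coumarin; IC50 values were determined.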

Experiment [10] deals with LNCaP. Description: Antiproliferative activity against androgen-sensitive human LNCaP cells assessed as inhibition of DHT-induced cell growth at 0.125 uM incubated for 48 hrs by MTT assay relative to non-stimulation. The class given is functional. The arrangement: scale not given: the % may be the effect or the level left. The procedure, abridged: as §4
In experiment [11] the test system is LNCaP. Kind of experiment: Antiproliferative activity against androgen-sensitive human LNCaP cells assessed as inhibition of DHT-induced cell growth at 0.5 uM incubated for 48 hrs by MTT assay relative to non-stimulation. In kind it is functional. The arrangement: scale not given: the % may be the effect or the level left. A digest of the protocol: as §4
The subject of experiment [12] is LNCaP. Description: Antiproliferative activity against androgen-sensitive human LNCaP cells assessed as inhibition of DHT-induced cell growth at 0.25 uM incubated for 48 hrs by MTT assay relative to non-stimulation. The class given is functional. Details: scale not given: the % may be the effect or the level left. A digest of the protocol:
as §3

In general, IC50 refers to the concentration that gives 50% inhibition. Broadly, the Kd is the constant that tells how readily two partners part at equilibrium.

T1 sequence (P08684 whole entry): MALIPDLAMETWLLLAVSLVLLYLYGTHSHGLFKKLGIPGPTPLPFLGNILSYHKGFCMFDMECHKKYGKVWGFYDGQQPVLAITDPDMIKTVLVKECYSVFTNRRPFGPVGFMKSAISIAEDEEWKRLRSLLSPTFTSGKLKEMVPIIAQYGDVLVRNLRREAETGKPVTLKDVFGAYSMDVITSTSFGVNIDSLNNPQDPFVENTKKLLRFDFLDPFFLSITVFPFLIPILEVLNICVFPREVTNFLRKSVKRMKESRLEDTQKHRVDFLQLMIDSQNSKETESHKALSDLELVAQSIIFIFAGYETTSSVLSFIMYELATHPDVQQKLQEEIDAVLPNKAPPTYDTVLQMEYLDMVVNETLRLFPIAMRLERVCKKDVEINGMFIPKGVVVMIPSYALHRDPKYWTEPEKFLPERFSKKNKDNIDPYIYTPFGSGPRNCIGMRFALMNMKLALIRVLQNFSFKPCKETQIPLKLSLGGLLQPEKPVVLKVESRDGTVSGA

`C[C@]12CC[C@H]3[C@@H](C([C@H]4C=CC[C@H]5C(=O)OC(=O)[C@@H]45)CC4=CC(=O)CC[C@@]43C)[C@@H]1CC[C@@H]2O` (some centres not stated): the IC50 in the experiment with LNCaP [1] stood at 131 µM; in the experiment on PC-3 it was 62.5 µM; in the experiment with DU-145, 86.5 µM.
The corresponding values for `C=C/C=C/[C@@H]1CC2=CC(=O)CC[C@]2(C)[C@H]2CC[C@]3(C)C(=O)CC[C@H]3[C@H]12` are 33.5 µM, 51.7 µM and 21.3 µM.
Turning to `C[C@]12CC[C@H]3[C@@H]([C@H](/C=C/C=C/C=C/[C@@H]4CC5=CC(=O)CC[C@]5(C)[C@H]5CC[C@]6(C)[C@@H](O)CC[C@H]6[C@H]45)CC4=CC(=O)CC[C@@]43C)[C@@H]1CC[C@@H]2O`, the IC50 is 12 µM in the experiment on LNCaP [1], 13.6 µM in the experiment with PC-3, 14.4 µM in the experiment on DU-145 and 1.2 µM at Cytochrome P450 3A4 [9]. Also, the Activity is 86% in the experiment with LNCaP [2]; 100% in the experiment on LNCaP [3]; 98% in the experiment on LNCaP [4]; 100% with LNCaP [5]; 45% in the experiment with LNCaP [6]; 45% in the experiment on LNCaP [7]. In addition, the Activity in the experiment with LNCaP [10] was 76%; with LNCaP [11] it was 83%; in the experiment on LNCaP [12] it was 83%. Further, the Kd on Cytochrome P450 3A4 [8] turned out to be 5.5 µM.
With `C[C@]12CC[C@H]3[C@@H]([C@H](C/C=C/C[C@@H]4CC5=CC(=O)CC[C@]5(C)[C@H]5CC[C@]6(C)[C@@H](O)CC[C@H]6[C@H]45)CC4=CC(=O)CC[C@@]43C)[C@@H]1CC[C@@H]2O`, the dissociation constant Kd on Cytochrome P450 3A4 [8] came to 7.1 µM. Moreover, on Cytochrome P450 3A4 [9], the concentration for half-maximal inhibition (IC50) turned out to be 6.5 µM.
Take `C[C@]12CC[C@H]3[C@@H]([C@H](C/C=C\C[C@@H]4CC5=CC(=O)CC[C@]5(C)[C@H]5CC[C@]6(C)[C@@H](O)CC[C@H]6[C@H]45)CC4=CC(=O)CC[C@@]43C)[C@@H]1CC[C@@H]2O`: the dissociation constant Kd at Cytochrome P450 3A4 [8] is 0.37 µM. Also, the 50% inhibitory concentration (IC50) at Cytochrome P450 3A4 [9] was 0.8 µM.
On to `C[C@]12CC[C@H]3[C@@H]([C@H](/C=C/C=C/C=C/[C@@H]4CC5=CC(=O)CC[C@]5(C)[C@H]5CC[C@]6(C)[C@H](O)CC[C@H]6[C@H]45)CC4=CC(=O)CC[C@@]43C)[C@@H]1CC[C@H]2O`, for which the IC50 turned out to be 37.1 µM in the experiment on LNCaP [1], 44.5 µM in the experiment with PC-3, 21.4 µM in the experiment on DU-145 and 22 µM on Cytochrome P450 3A4 [9]. Moreover, the Activity with LNCaP [2] is 100%; with LNCaP [3], 112%; in the experiment on LNCaP [4] it was 84%; with LNCaP [5], 100%; with LNCaP [6], 82%; with LNCaP [7], 45%. Further, the values for the Activity in the experiment on LNCaP [10], in the experiment with LNCaP [11] and with LNCaP [12] were 54%, 86% and 84%, respectively. Further, the dissociation constant (Kd) on Cytochrome P450 3A4 [8] was determined as 1.6 µM.
As for `C=C/C=C/[C@@H]1CC2=CC(=O)CC[C@]2(C)[C@H]2CC[C@]3(C)[C@@H](O)CC[C@H]3[C@H]12`, the values for the IC50 with LNCaP [1], in the experiment on PC-3 and in the experiment with DU-145 were 28.8 µM, 34.1 µM and 29 µM, respectively.
As to `C[C@]12CCC(=O)C=C1C[C@@H](/C=C/C=C/C=C/[C@@H]1CC3=CC(=O)CC[C@]3(C)[C@H]3CC[C@]4(C)C(=O)CC[C@H]4[C@H]13)[C@@H]1[C@@H]2CC[C@]2(C)C(=O)CC[C@@H]12`, the IC50 with LNCaP [1] stood at 72.7 µM; with PC-3, 29 µM; with DU-145, 53.6 µM; at Cytochrome P450 3A4 [9] it was 3.6 µM. Also, the Kd on Cytochrome P450 3A4 [8] worked out at 1.4 µM.
For the molecule `C=C/C=C/[C@@H]1CC2=CC(=O)CC[C@]2(C)[C@H]2CC[C@]3(C)[C@H](O)CC[C@H]3[C@H]12`, the concentration for half-maximal inhibition (IC50) turned out to be 16.6 µM in the experiment with LNCaP [1], 31.5 µM with PC-3 and 23.8 µM with DU-145.
The corresponding values for `CC(=O)O[C@]1(C(C)=O)CC[C@H]2[C@@H]3C=C(Cl)C4=CC(=O)[C@@H]5C[C@@H]5[C@]4(C)[C@H]3CC[C@@]21C` [CYPROTERONE ACETATE] are 59.6 µM, 56.9 µM and 50.7 µM.
